Screens from PubChem BioAssay.
Shown are actives, neighbours in structure and some others; about 3.2% of the full set was active somewhere.
DAX1 inh-1 = DAX1 (NR0B1) inhibition, primary screen; HEK293T StAR-luciferase reporter, SF-1/DAX-1 repression relief; inhibition, % at 6.8 µM; 370,000 tested, 1.1% active; AID 652010;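 active means inhibition above the mean over all tested compounds plus 3 SD, cut at about 3.6% in these data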;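 further: 0% = DAX-1 cells with DMSO and 100% = cells lacking DAX-1 with DMSO; higher inhibition means more luminescence from relief of DAX-1 repression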
NR2E3 ag-1 = agonists of human NR2E3 nuclear receptor | Q9Y5X4 | CHO-S Gal4-NCOR/VP16-NR2E3 two-hybrid, luciferase | inhibition of corepressor binding, % at 3.98 µM | 360,000 tested, 0.35% active | AID 602229;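 active means inhibition above the mean of all tested compounds plus 3 SD, cut at about 70% in these data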;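 further: 0% = DMSO with NR2E3 transfected cells and 100% = cells lacking NR2E3 construct; higher means lower luciferase signal from less NR2E3 corepressor binding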
Target sequence (Q9Y5X4 whole entry, looked up, the tested form may be a part): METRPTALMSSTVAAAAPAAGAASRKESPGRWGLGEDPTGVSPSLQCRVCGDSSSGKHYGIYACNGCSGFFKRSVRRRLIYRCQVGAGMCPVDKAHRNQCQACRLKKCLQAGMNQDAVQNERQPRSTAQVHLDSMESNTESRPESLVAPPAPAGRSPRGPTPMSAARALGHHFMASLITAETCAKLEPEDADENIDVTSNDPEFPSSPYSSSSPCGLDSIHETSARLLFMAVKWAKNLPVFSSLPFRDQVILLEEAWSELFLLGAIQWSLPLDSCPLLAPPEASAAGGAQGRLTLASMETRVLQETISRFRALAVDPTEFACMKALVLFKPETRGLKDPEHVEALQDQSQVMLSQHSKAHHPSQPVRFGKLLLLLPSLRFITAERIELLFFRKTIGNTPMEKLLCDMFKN
NR2E3 ag-2 = activates human photoreceptor nuclear receptor NR2E3. Q9Y5X4. GST-NR2E3/biotin-RetCOR TR-FRET, 1536-well. inhibition of corepressor binding, % at 4.78 µM. 320,000 tested, 0.12% active. AID 2300;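 active means percent inhibition above the cutoff of mean plus 3 SD of all tested compounds, set per screening campaign, cut at about 20% in these data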;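 further: 0% = DMSO wells and 100% = biotin wells as full block of FRET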
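Test system: GST-NR2E3 and biotin-RetCOR proteins | Quantity: 1.35 nM GST-tagged NR2E3 final | Medium: Tris pH 7.5 | Also added: 7 nM biotin-RetCOR | Dosing: Compound at 4.8 µM, single dose | Timing: 5 h at 4 °C | Detection: Time-resolved FRET | Read-out basis: Percent inhibition | Benchmarks: Biotin wells as high control, 0.6% DMSO wells as low control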
JMJD2C inh = human JMJD2C demethylase inhibition. Q9H3R0. GST-JMJD2C(1-420) H3K9me3 demethylation, DELFIA europium. inhibition, % at 2.35 µM. 330,000 tested, 0.069% active;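 active means more than half of a compound's replicate wells show inhibition beyond 50%, single wells judged on their own value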;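 further: signal counts dimethyl H3K9 product captured on neutravidin plate; 0% = median of DMSO wells and 100% = 0.3 times that DMSO median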
Target sequence (Q9H3R0 1-420 limits assumed): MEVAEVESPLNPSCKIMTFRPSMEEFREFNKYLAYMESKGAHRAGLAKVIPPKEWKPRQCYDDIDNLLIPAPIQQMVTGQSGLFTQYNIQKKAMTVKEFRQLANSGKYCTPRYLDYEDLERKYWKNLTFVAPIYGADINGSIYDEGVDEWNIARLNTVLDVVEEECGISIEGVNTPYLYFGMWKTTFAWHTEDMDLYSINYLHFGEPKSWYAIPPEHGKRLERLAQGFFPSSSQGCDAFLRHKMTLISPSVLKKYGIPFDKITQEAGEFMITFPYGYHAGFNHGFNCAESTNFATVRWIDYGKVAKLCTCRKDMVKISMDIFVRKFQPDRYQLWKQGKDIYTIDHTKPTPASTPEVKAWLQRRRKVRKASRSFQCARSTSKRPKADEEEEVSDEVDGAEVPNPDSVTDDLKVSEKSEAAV
SMARCA2 act = increases SMARCA2 function in MMTV reporter cells. AID 652017. MG213 cells, MMTV-luciferase reporter, dexamethasone, overnight. activation, % at 9.1 µM. 370,000 tested, 1% active; in the data active means activation above about 7.8%;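 further: 0% = vehicle wells and 100% = reference activator wells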
DAX1 inh-2 = inhibits human nuclear receptor DAX1; P51843; HEK293 Gal4-DAX1 luciferase reporter, luminescence; inhibition, % at 6.75 µM; 340,000 tested, 0.99% active;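 active means inhibition above the mean over all tested compounds plus 3 SD, cut at about 4.2% in these data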;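 further: 0% = DAX1-transfected cells with DMSO and 100% = empty-vector control cells with DMSO; inhibition shows as a rise in luminescence from relieved DAX1 repression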
SMARCA2 act conf = SMARCA2 activation, confirmation screen; AID 652260; shares compounds with SMARCA2 act; activation, % at 9.1 µM; MG213 cells, MMTV-luciferase with dexamethasone, luminescence, overnight; MG213 cells expressing E1A, Rb sequestered; DMSO wells 0%, reference activator 100%; 3,500 tested, 30% active;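 active means activation above its plate's cutoff, the mean activation of tested wells plus 3 SD, cut at about 7.9% in these data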
GAL4-VP16 Luc = GAL4-VP16 reporter activation counter-screen. shares compounds with SMARCA2 act. HEK293 GAL4-VP16 pG5luc reporter, luciferase luminescence; scaled: DMSO wells 0%, SAHA wells 100%. activation, % at 9.1 µM. 3,500 tested, 41% active. AID 686939;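 active means activation above the solvent-only control well mean plus 3 SD, averaged across control plates, cut at about 5.2% in these data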
* hit, by the source's call; nt = not tested or not shown; ! = not active in a repeat.

SMILES | DAX1 inh-1 | NR2E3 ag-1 | NR2E3 ag-2 | JMJD2C inh | SMARCA2 act | DAX1 inh-2 | SMARCA2 act conf | GAL4-VP16 Luc
COc1ccc2c(c1)CCc1c(C(=O)NCc3cccnc3)noc1-2 | -0.2 | -95.8 | 3.0 | -4.4 | 10.2* | 2.4 | 0.4 | 6.4*
C#CCNC(=O)C[C@H]1C(=O)N(CC=C)C2=CCCC[C@@]21C(=O)OCC | -1.3 | nt | nt | nt | -1.2 | nt | nt | nt
CC(C)[C@H](N)C(=O)N[C@H]1CCC2C3CC=C4C[C@@H](O)CC[C@]4(C)C3CC[C@@]21C (stereo partly drawn) | -0.8 | -11.9 | nt | nt | 18.8* | 0.7 | 43.8* | 1.7
COc1ccc(CCNC(=O)NC23CC4CC(CC(C4)C2)C3)cc1 | 0.1 | -62.2 | 1.2 | 0.9 | -0.8 | 0.6 | nt | nt
S=C(c1ccc(-c2ccc(Br)cc2)o1)N1CCCCC1 | 2.6 | -80.0 | -0.6 | -1.7 | 8.1* | 1.6 | 15.6* | 8.3*
c1ccc2[nH]c(-c3ccnc4ccccc34)nc2c1 | 1.0 | -88.2 | 3.7 | -5.0 | 10.7*! | -0.5 | 5.5 | 2.7
O=C(Nc1ccc(O)c2c(=O)cc(-c3ccccc3Cl)oc12)c1ccccc1Cl | 0.0 | -5.1 | 1.7 | 2.9 | 0.1 | -1.2 | nt | nt
CCOc1ccc(-n2c(COc3ccc(C)cc3)nnc2SCC(=O)c2ccc3ccccc3c2)cc1 | -0.7 | nt | nt | nt | 1.0 | nt | nt | nt
O=C(NCCN1CCC(Cc2ccccc2)CC1)C1CCCN(S(=O)(=O)c2cccs2)C1 (stereo not drawn) | -3.0 | nt | nt | nt | -3.9 | nt | nt | nt
COc1cc(/C=C/c2ccc3cccc(O)c3n2)cc(Br)c1OC | 0.5 | -131.4 | -1.9 | -4.3 | 8.4* | 1.7 | -13.4 | 34.1*
COCCN(Cc1cc2cc(C)ccc2n2nnnc12)C(=S)Nc1ccc(OC)cc1 | 0.4 | -7.5 | nt | nt | -2.7 | -0.6 | nt | nt
Clc1ncccc1-c1nnn(-c2ccccc2)n1 | 2.4 | -127.4 | -1.6 | 3.9 | 7.1 | 0.6 | nt | nt
O=C(Nc1ncc(Cc2cccc([N+](=O)[O-])c2)s1)c1ccco1 | 1.9 | 8.2 | -2.8 | -2.2 | 3.9 | 0.4 | nt | nt
CCn1c(SCC(=O)NN=Cc2cccc(OCc3ccccc3)c2)nnc1-c1ccc(OC)c(OC)c1 | -2.0 | nt | nt | nt | 6.2 | nt | nt | nt
Cc1ccc(S(=O)(=O)NCC(=O)N2CCN(c3ccccn3)CC2)cc1C | -0.8 | nt | nt | nt | -2.6 | nt | nt | nt
CCOc1ccc(CNC(=O)CN2C(=O)CSc3ccc(S(=O)(=O)N4CCOCC4)cc32)cc1OC | -0.2 | 0.9 | -1.1 | 18.9 | 8.8* | 0.6 | -5.5 | -0.5
CC(=O)c1c(C)[nH]c(C(=O)COC(=O)C2CC2)c1C | 0.3 | -5.7 | -3.4 | -8.5 | 1.5 | 1.3 | nt | nt
COC(=O)c1ccc2c(C3(c4c[nH]c5ccccc45)CCN(C(=O)OC(C)(C)C)CC3)c[nH]c2c1 | -2.0 | nt | nt | nt | -6.7 | nt | nt | nt
O=c1cc(-c2ccc(O)cc2)oc2ccccc12 | 2.6 | -57.1 | 7.4 | 22.1 | 9.0* | 3.1 | 11.5* | 9.0*
COc1ccc(NC(=O)CSc2nc3ccccc3c(=O)n2Cc2cccs2)c(OC)c1 | nt | nt | -0.6 | 20.6 | nt | nt | nt | nt
CCc1nc2ccc(C(=O)N(C)Cc3ccccc3)cn2c1N(C)Cc1ccc(OC)cc1 | -0.6 | 7.3 | nt | nt | 9.9* | nt | 3.8 | 1.3
O=C(Nc1nc2ccsc2c(=O)s1)c1ccco1 | 0.3 | -44.4 | 0.9 | -5.8 | 13.5* | nt | 10.0* | 6.4*
Cc1cc(C(=O)CSc2nnc(C3CC3)n2C2CC2)c(C)n1C(C)C | 0.1 | -3.5 | 4.5 | 5.0 | -2.4 | 0.5 | nt | nt
COc1cccc(NC(=O)CSc2nc3ccccc3c(=O)n2Cc2cccs2)c1 | -0.4 | -30.0 | -1.1 | -3.0 | 8.9* | 0.4 | -4.7 | -1.2
COC(=O)[C@]12C[C@H](CC(=O)NCc3ccc(C)o3)C(=O)N(Cc3ccc(Cl)cc3Cl)C1=C[C@H](C(C)(C)C)O[C@@H]2C | -0.6 | nt | nt | nt | -3.6 | nt | nt | nt
SMILES | DAX1 inh-1 | NR2E3 ag-1 | NR2E3 ag-2 | JMJD2C inh | SMARCA2 act | DAX1 inh-2 | SMARCA2 act conf | GAL4-VP16 Luc
O=C(NNC(=S)Nc1ccc(F)cc1F)c1ccco1 | 2.4 | -42.6 | 0.7 | 6.4 | 11.9* | 0.3 | 8.6* | 2.8
COc1cc2ncnc(NCc3ccccc3)c2cc1OC | 0.2 | -7.9 | 0.1 | -10.1 | -3.1 | 3.5 | nt | nt
C=CCN1C(=O)[C@H](CC(=O)N2CCCCC2)[C@@]2(C(=O)OCC)CCCC=C12 | 0.0 | nt | nt | nt | -6.5 | nt | nt | nt
COC(=O)C1CN(C(=O)OC(C)(C)C)C2=C1C(=O)CC(C)(C(=O)OC(C)(C)C)C2 (stereo not drawn) | 0.4 | nt | nt | nt | -2.4 | nt | nt | nt
O=C1c2ccccc2CN1c1ccccc1 | 0.6 | -66.7 | 3.1 | -2.0 | 9.7* | -1.0 | 11.2* | 9.8*
CN(C)CCCNC(=O)c1ccccn1 | -0.5 | 3.4 | 2.4 | 0.2 | 8.4* | 1.6 | -4.2 | -0.2
O=C(NC(=S)Nc1ccccc1)c1ccc(Br)o1 | 1.6 | -27.3 | 0.2 | 1.1 | 9.3* | 2.3 | 12.6* | 6.2*
CC(C)CNS(=O)(=O)/C=C/c1cc2c(cc1CNC(=O)OC(C)(C)C)OCO2 | -0.1 | nt | nt | nt | -2.0 | nt | nt | nt
C=CCn1c(SCC(=O)Nc2ccc(-c3nc4ccc(C)cc4s3)cc2)nnc1-c1ccncc1 | 1.9 | -133.2 | -1.1 | 1.4 | 8.9* | -0.1 | 4.6 | 9.2*
COc1ccc(-c2nc3nc(C)c(Cc4ccccc4)c(=O)n3[nH]2)cc1 | 0.7 | -55.3 | -0.6 | 4.5 | 8.1* | 0.4 | 2.6 | 3.4
COc1ccc(NS(=O)(=O)c2ccc(-c3coc(C)n3)cc2)cc1 | -0.5 | 42.9 | 0.2 | 10.7 | -2.9 | -0.3 | nt | nt
C=CCn1c(NCc2ccccc2O)nc2ccccc21 | 0.0 | -50.2 | 0.5 | 1.5 | 1.4 | 0.3 | nt | nt
Cc1cc(C)c2c(n1)sc1c(N3CCN(CCO)CC3)ncnc12 | -0.2 | -13.2 | -0.9 | 4.2 | 8.5* | 0.0 | 6.5 | 1.0
Fc1ccc(/C=C\c2nccc3c2[nH]c2ccccc23)cc1 | 0.7 | -67.6 | 3.7 | -1.4 | 15.6* | -0.5 | 4.3 | 3.0
COc1ccc(C2/C(=C(/O)c3ccccc3)C(=O)C(=O)N2c2ccccn2)cc1 (stereo not drawn) | 0.6 | -7.0 | -0.8 | 0.3 | 10.1* | 2.3 | 3.9 | 0.6
